Measurements reported in ChEMBL document CHEMBL4715798, “Structure-Based Optimization of Multifunctional Agonists for Opioid and Neuropeptide FF Receptors with Potent Nontolerance Forming Analgesic Activities” (J Med Chem, 2016).
Calls of active or inactive are those of the source. The rule behind the calls is not given here. Non-standard residues stand in square brackets, D forms with d. Residues, ends and D or L forms follow the SMILES beside them. NMeF = CN[C@@H](Cc1ccccc1)C(=O)O

What was measured:
[1] = biological target: T1, Neuropeptide FF receptor 2 (Homo sapiens, UniProt Q9Y5X5); assay: Agonist activity at NPFFR2 (unknown origin) expressed in HEK293-A cells assessed as reduction in forskolin-induced cAMP accumulation incubated for 30 mins by competition PKA binding assay relative to Tyr-D-Ala-Gly-Phe-Gln-Pro-Gln-Arg-Phe-NH2; assay type: functional, cell-based; conditions: filed as agonist
In short: (§1)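 cAMP functional read-out in transfected cells. Log EC50 ± standard error was obtained by nonlinear regression of data from at least three independent experiments run in duplicate.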

[2] = biological target: T2, Neuropeptide FF receptor 1 (Homo sapiens, UniProt Q9GZQ6); assay: Agonist activity at NPFFR1 (unknown origin) expressed in HEK293-A cells assessed as reduction in forskolin-induced cAMP accumulation incubated for 30 mins by competition PKA binding assay relative to Tyr-D-Ala-Gly-Phe-Gln-Pro-Gln-Arg-Phe-NH2; assay type: functional, cell-based; conditions: filed as agonist; in short: as §1
Mus musculus [3] = assay: Antinociceptive activity in mouse at 50 pmol, […] pre-treated with 10 nmol, icv mu opioid receptor antagonist beta-funaltrexamine 4 hrs prior to test compound dosing by radiant heat tail-flick test; assay type: functional, organism-based
[4] = biological target: Kappa-type opioid receptor (Homo sapiens, UniProt P41145); assay: Agonist activity at kappa opioid receptor (unknown origin) expressed in HEK293-A cells assessed as reduction in forskolin-induced cAMP accumulation incubated for 30 mins by competition PKA binding assay; assay type: functional, cell-based; in short: as §1
[5] = biological target: T2, Neuropeptide FF receptor 1; assay: Agonist activity at NPFFR1 (unknown origin) expressed in HEK293-A cells assessed as reduction in forskolin-induced cAMP accumulation incubated for 30 mins by competition PKA binding assay; assay type: functional, cell-based; conditions: read-out: EC50; in short: as §1
[6] = biological target: T1, Neuropeptide FF receptor 2; assay: Agonist activity at NPFFR2 (unknown origin) expressed in HEK293-A cells assessed as reduction in forskolin-induced cAMP accumulation incubated for 30 mins by competition PKA binding assay; assay type: functional, cell-based; conditions: read-out: EC50; in short: as §1
Mus musculus [7] = assay: Antinociceptive activity in mouse at 50 pmol, […] pre-treated with 10 nmol, icv delta opioid receptor antagonist naltrindole 20 mins prior to test compound dosing by radiant heat tail-flick test; assay type: functional, organism-based
Mus musculus [8] = assay: Antinociceptive activity in mouse at 50 pmol, […] pre-treated with 10 nmol, icv nonselective NPFF receptor antagonist RF9 by radiant heat tail-flick test; assay type: functional, organism-based
Mus musculus [9] = assay: Antinociceptive activity in mouse assessed as development of tolerance dosed repeated icv injections for 6 days by radiant heat tail-flick test; assay type: functional, organism-based; conditions: time 6.0 day
In short: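 Tail-flick test in mice. Peptide was given icv once daily for 6 days at a fixed dose. Antinociceptive responses to the same dose on day 1 and day 6 were compared to judge tolerance. Values are mean ± SEM.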

Mu-type opioid receptor [10] = biological target: T3, Mu-type opioid receptor (Homo sapiens, UniProt P35372); assay: Agonist activity at mu opioid receptor (unknown origin) expressed in HEK293-A cells assessed as reduction in forskolin-induced cAMP accumulation incubated for 30 mins by competition PKA binding assay; assay type: functional, cell-based; conditions: read-out: EC50; in short: as §1
Mus musculus [11] = assay: Antinociceptive activity in icv dosed mouse model of CFA-induced chronic inflammatory pain assessed as reduction in tactile hyperalgesia measured after 15 to 90 mins post dose; assay type: functional; conditions: time 15-90 min
Mus musculus [12] = assay: Antinociceptive activity in icv dosed mouse assessed as inhibition of phase I flinching behaviors by formalin-induced nociceptive behavioral test; assay type: functional
Mus musculus [13] = assay: Antinociceptive activity in icv dosed mouse assessed as inhibition of phase II flinching behaviors by formalin-induced nociceptive behavioral test; assay type: functional
[14] = biological target: T4, Delta-type opioid receptor (Homo sapiens, UniProt P41143); assay: Agonist activity at delta opioid receptor (unknown origin) expressed in HEK293-A cells assessed as reduction in forskolin-induced cAMP accumulation incubated for 30 mins by competition PKA binding assay; assay type: functional, cell-based; in short: as §1
Mus musculus [15] = assay: Antinociceptive activity in mouse dosed repeated icv injections for 6 days by radiant heat tail-flick test; assay type: functional; conditions: time 6 day
In short: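 Mice received the same icv dose once daily for 6 days in the radiant heat tail-flick test. Tolerance was judged by comparing the antinociceptive response on day 1 with day 6. Values are mean ± SEM.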

Mus musculus [16] = assay: Antinociceptive activity in mouse assessed as time duration of antinociceptive effect dosed repeated icv injections for 6 days by radiant heat tail-flick test; assay type: functional; conditions: time 6 day
[17] = Toxicity in mouse assessed as latency to fall off the rod at 30 mg/kg, ip measured after 10 to 30 mins by rotarod test; assay type: organism-based; conditions: in vivo, time 10-30 min
Mu-type opioid receptor [18] = biological target: T3, Mu-type opioid receptor; assay: Agonist activity at mu opioid receptor (unknown origin) expressed in HEK293-A cells assessed as reduction in forskolin-induced cAMP accumulation incubated for 30 mins by competition PKA binding assay relative to Tyr-D-Ala-Gly-Phe-Gln-Pro-Gln-Arg-Phe-NH2; assay type: functional, cell-based; conditions: filed as agonist; in short: as §1
Mus musculus [19] = assay: Antinociceptive activity in mouse at 50 pmol, […] pre-treated with 10 nmol, icv kappa opioid receptor antagonist nor-binaltorphimine 30 mins prior to test compound dosing by radiant heat tail-flick test; assay type: functional, organism-based
[20] = Half life in mouse brain membrane homogenate at 10 uM by HPLC analysis; assay type: ADME, cell membranes
Mus musculus [21] = assay: Antinociceptive activity in mouse assessed as time for peak antinociceptive effect dosed repeated icv injections for 6 days by radiant heat tail-flick test; assay type: functional; conditions: time 6 day
Mus musculus [22] = assay: Antinociceptive activity in mouse at 50 pmol, […] pre-treated with 5 nmol, icv opioid receptor antagonist naloxone 10 mins prior to test compound dosing by radiant heat tail-flick test; assay type: functional, organism-based
[23] = Toxicity in mouse assessed as latency to fall off the rod at 200 pmol, icv measured after 10 to 30 mins by rotarod test; conditions: in vivo, icv_or_intrathecal, time 10-30 min
[24] = biological target: T4, Delta-type opioid receptor; assay: Agonist activity at delta opioid receptor (unknown origin) expressed in HEK293-A cells assessed as reduction in forskolin-induced cAMP accumulation incubated for 30 mins by competition PKA binding assay relative to Tyr-D-Ala-Gly-Phe-Gln-Pro-Gln-Arg-Phe-NH2; assay type: functional, cell-based; conditions: filed as agonist; in short: as §1
Mus musculus [25] = assay: Antinociceptive activity in mouse model of CFA-induced chronic inflammatory pain assessed as reduction in tactile hyperalgesia at 30 pmol, icv dosed once daily for 6 days; assay type: functional, organism-based; conditions: time 6.0 day
Mus musculus [26] = assay: Antinociceptive activity in ip dosed mouse by radiant heat tail-flick test; assay type: functional

For `C[C@@H](NC(=O)[C@@H](N)Cc1ccc(O)cc1)C(=O)NCC(=O)N(C)[C@@H](Cc1ccccc1)C(=O)NCC(=O)N1CCC[C@H]1C(=O)N[C@@H](CCC(N)=O)C(=O)N[C@@H](CCCNC(=N)N)C(=O)N[C@@H](Cc1ccccc1)C(N)=O` (H-Y[dA]G[NMeF]GPQRF-NH2), the Emax [1] was 73.3%, the Emax [2] was 69.8% and the Activity (Mus musculus [3]) was “Active”. The EC50 [4] was 1490 nM, the EC50 [5] was 973 nM and the EC50 [6] was 311 nM. The Activity (Mus musculus [7]) was “inactive”, the Activity (Mus musculus [8]) was “Active” and the Activity (Mus musculus [9]) was “Active”. The EC50 (Mu-type opioid receptor [10]) was 38.6 nM, the Activity (Mus musculus [11]) was “Dose-dependent effect” and the ED50 (Mus musculus [11]) was 3.92 pmol. For the same compound, the Activity (Mus musculus [12]) was “Dose-dependent effect”, the ED50 (Mus musculus [12]) was 18.8 pmol and the Activity (Mus musculus [13]) was “Dose-dependent effect”. The ED50 (Mus musculus [13]) was 103.4 pmol, the EC50 [14] was 575 nM and the ED50 (Mus musculus [15]) was 0.0163 nmol. For the same compound, the Time (Mus musculus [16]) was >60 min, the Activity [17] was “Non-Toxic” and the Emax (Mu-type opioid receptor [18]) was 81.6%. The Activity (Mus musculus [19]) was “Active”, the half-life at 10 µM [20] was 1.44 h and the Time (Mus musculus [21]) was 20 min. The Activity (Mus musculus [22]) was “inactive”, the Activity [23] was “Non-Toxic” and the Emax [24] was 85.4%. For the same compound, the Activity (Mus musculus [25]) was “Active”, the Activity (Mus musculus [26]) was “Dose-dependent effect” and the ED50 (Mus musculus [26]) was 26.6 mg/kg.
